Measured values published in publication PMC9041360 (RSC Advances, 2021).
pIC50: −log10 of the molar value. Read-outs that look alike come from different tables or passages of the source.

How the values were obtained:
[1] = tested on: HeLa cells; settings: read-out: IC50 cytotoxicity against HeLa cells; HeLa cells ref 40; cited from earlier work
[2] = tested on: HeLa cells; assay: Cytotoxicity testing using MTT, dose–response; type: cell-based, human
How it was run: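 HeLa cells grown in RPMI 1640 with 10% FBS, 2 mM L-glutamine and 1% antibiotics at 37 °C, 5% CO2. Seeded at 10 × 10^3 cells per well and left to adhere overnight. The whole medium was replaced with test compound in medium for 48 h. MTT (4 mg mL−1 in PBS) was added for 4 h, then cells were centrifuged and formazan dissolved in DMSO. Absorbance at 590/640 nm. Viability given as percent of untreated control.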

[3] = tested on: HeLa cells; assay: Recovery experiments; type: cell-based, human; settings: 5 and 10 μM, exposure 1–8 h, then 48 h recovery, MTT
[4] = tested on: HeLa cells; assay: Membrane damage by LDH leakage; type: cell-based, human
How it was run: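 HeLa cells were seeded at 1 × 10^4 per well. At 30 min, 45 min, 1, 2, 3 and 6 h after treatment, LDH release was measured with the CytoTOX One membrane-integrity kit. Lysis solution gave maximum leakage. Fluorescence (ex 560/em 590) was expressed as percent of maximum LDH leakage.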

[5] = tested on: Saccharomyces cerevisiae P23; assay: Membrane permeabilization assay; type: cell-based; settings: S. cerevisiae, 5 and 10 μM
How it was run: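 S. cerevisiae P23 was grown aerobically in YEPG at 30 °C to mid-log phase (OD450 about 0.5). Cells were harvested, washed and resuspended to OD450 about 0.2 in 0.15 M citrate–phosphate buffer, pH 6.0, with 0.5% glucose and 10 μM propidium iodide. Test compound was added at 1, 5 or 10 μM final. PI uptake was followed as fluorescence (ex 515/em 620) at 25 °C. Controls: 10 μM melittin (positive) and buffer (baseline). Two sets of experiments, with no background subtraction.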

[6] = Lipid bilayer experiments; settings: planar DOPC/DOPE membranes, 50 mV
How it was run: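 Black lipid bilayers were painted from 3% (w/v) DOPC/DOPE 2:1 (w/w) in n-decane/butanol 9:1 across a 0.5 mm aperture. Both compartments held 10 mM Tris, 1 M KCl, pH 7.4, at 25 °C. Test compound (5 or 10 μM) was added to the cis side. Current was recorded with Ag/AgCl electrodes at 50 mV, cis positive, with traces of 120 s.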

[7] = tested on: HeLa cells; assay: Cellular morphology by light microscopy; type: cell-based, human; settings: 48 h of exposure, concentrations from 2.5 to 20 μM
How it was run: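 HeLa cells in RPMI were seeded at 5 × 10^3 cells per well on poly-D-lysine-coated glass-bottom imaging plates. Next day they were treated with 20, 5 or […] μM test compound. Live-cell imaging used an inverted microscope with an incubation chamber supplied with 5% CO2 and a 100× oil objective. Images were taken after 48 h of treatment.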

[8] = tested on: Aspergillus fumigatus (BCC020_2845); assay: Antifungal activity, broth two-fold microdilution; type: cell-based; settings: 30 °C, 48 h, tested 75 to 0.036 μM; NA = no activity at 75 μM
How it was run: (§1)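 Two-fold broth microdilution per CLSI M100-S20. Compounds were serially diluted from 75 to 0.036 μM in Mueller Hinton broth with 2% glucose. Inoculum from an overnight culture, about 5 × 10^5 CFU mL−1 final. Incubated aerobically at 30 °C for 48 h. Solvent control: medium with 50% DMSO in methanol. Fluconazole (32 to 0.0625 μg mL−1) served as positive control. MIC was the lowest concentration showing some growth inhibition. Triplicate.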

[9] = tested on: Alternaria alternata (BCC020_0609); assay: Antifungal activity, broth two-fold microdilution; type: cell-based; settings: 30 °C, 48 h, tested 75 to 0.036 μM; NA = no activity at 75 μM
How it was run: as §1

Substance	pIC50 [1]	reduction of cell viability / inhibition ([2]; MTT, 48 h, at higher concentrations (5–20 μM))	pIC50 ([2]; read-out: IC50 against HeLa cells (MTT assay), 48 h treatment)	cell viability after compound washout and recovery (in words) [3]	LDH leakage (in words) ([4]; early time points up to 2 h)	LDH accumulated in the medium, % of positive control ([4]; only after 3 h)	membrane permeabilization, PI entry into yeast cells (in words) [5]	pore-forming activity / membrane permeabilization (in words) ([6]; 5 μM)	typical transmembrane electrical current ([6]; 10 μM)	cellular morphology (in words) [7]	MIC A. fumigatus [8]	MIC A. alternata [9]
Iturin A	5.76	–	–	–	–	–	–	–	–	–	–	–
minutissamide A [Compound 1]	–	70%	5.55	easily tolerated by the cells for the first two hours	No LDH leakage	up to 30%	No membrane disruption was detectable	almost completely inactive	about 10 pA	cell shrinkage and membrane rupture	37.5 µM	75 µM
